{
  "source": "paper PMC6468299",
  "about": "(Nucleic Acids Research, 2019)",
  "key": {"DNA polymerase γ (Pol-γ)": {"molecular_target": "T1, DNA polymerase γ (Pol-γ) (Homo sapiens, UniProt P54098)", "T1 sequence (P54098 1-1239)": "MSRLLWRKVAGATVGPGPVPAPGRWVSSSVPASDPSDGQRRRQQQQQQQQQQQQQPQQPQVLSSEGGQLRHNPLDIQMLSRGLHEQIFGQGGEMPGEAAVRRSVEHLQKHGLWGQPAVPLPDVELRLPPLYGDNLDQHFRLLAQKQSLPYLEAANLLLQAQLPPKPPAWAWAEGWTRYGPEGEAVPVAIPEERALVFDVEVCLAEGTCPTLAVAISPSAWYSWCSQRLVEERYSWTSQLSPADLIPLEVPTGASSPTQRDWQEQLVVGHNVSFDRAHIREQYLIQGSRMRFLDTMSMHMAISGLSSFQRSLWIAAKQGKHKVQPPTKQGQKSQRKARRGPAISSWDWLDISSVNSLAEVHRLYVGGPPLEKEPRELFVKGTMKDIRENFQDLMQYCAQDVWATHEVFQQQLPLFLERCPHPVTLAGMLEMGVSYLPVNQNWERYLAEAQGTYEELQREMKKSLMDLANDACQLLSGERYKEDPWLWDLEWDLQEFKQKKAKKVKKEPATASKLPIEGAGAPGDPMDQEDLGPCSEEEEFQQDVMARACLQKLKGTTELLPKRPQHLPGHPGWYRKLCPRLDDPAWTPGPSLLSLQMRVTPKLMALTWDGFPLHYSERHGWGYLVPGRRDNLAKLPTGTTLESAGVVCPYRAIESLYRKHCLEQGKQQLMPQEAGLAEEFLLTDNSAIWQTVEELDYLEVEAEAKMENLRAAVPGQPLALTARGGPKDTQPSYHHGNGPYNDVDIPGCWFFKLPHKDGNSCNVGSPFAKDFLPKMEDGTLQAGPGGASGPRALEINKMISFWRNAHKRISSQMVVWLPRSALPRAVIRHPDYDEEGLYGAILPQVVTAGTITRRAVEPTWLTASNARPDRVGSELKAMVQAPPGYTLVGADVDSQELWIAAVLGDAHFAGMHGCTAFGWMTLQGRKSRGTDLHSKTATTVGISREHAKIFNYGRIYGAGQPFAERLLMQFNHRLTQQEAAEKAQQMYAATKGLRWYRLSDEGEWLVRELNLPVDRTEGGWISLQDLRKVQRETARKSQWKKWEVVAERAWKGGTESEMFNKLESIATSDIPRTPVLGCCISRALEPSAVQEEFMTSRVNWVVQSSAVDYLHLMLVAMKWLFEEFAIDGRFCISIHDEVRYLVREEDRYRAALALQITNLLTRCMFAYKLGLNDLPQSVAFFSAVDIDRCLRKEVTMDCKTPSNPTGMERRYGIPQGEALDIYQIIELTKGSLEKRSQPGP", "test": "DNA polymerase inhibition assay, Pol-γ", "assay_type": "biochemical", "settings": "1 h, 3H-dTTP incorporation", "outline": "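Reactions contained 25 μM each dATP/dCTP/dGTP, 25 nM TTP plus 1 μCi ³H-TTP, 160 nM template/primer, and serially diluted test nucleotide (0–200 μM). Incubation was 1 h at 37°C, stopped with TCA (10% final). DNA was precipitated 40 min at 4°C, washed and scintillation-counted; inhibition was taken from reduced radioactivity.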"}, "DNA polymerase β (Pol-β)": {"molecular_target": "DNA polymerase β (Pol-β) (Homo sapiens, UniProt P06746)", "test": "DNA polymerase inhibition assay, Pol-β", "assay_type": "biochemical", "settings": "1 h, 3H-dTTP incorporation", "outline": "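Reactions contained 25 μM each dATP/dCTP/dGTP, 25 nM TTP plus 1 μCi ³H-TTP, 160 nM template/primer, and serially diluted test nucleotide (0–200 μM). Incubation was 1 h at 37°C. DNA was TCA-precipitated, washed and counted; inhibition was taken from reduced incorporation. ddNTPs served as positive control.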"}, "DNA polymerase α (Pol-α)": {"molecular_target": "T2, DNA polymerase α (Pol-α) (Homo sapiens, UniProt P09884)", "T2 sequence (P09884 1-1462)": "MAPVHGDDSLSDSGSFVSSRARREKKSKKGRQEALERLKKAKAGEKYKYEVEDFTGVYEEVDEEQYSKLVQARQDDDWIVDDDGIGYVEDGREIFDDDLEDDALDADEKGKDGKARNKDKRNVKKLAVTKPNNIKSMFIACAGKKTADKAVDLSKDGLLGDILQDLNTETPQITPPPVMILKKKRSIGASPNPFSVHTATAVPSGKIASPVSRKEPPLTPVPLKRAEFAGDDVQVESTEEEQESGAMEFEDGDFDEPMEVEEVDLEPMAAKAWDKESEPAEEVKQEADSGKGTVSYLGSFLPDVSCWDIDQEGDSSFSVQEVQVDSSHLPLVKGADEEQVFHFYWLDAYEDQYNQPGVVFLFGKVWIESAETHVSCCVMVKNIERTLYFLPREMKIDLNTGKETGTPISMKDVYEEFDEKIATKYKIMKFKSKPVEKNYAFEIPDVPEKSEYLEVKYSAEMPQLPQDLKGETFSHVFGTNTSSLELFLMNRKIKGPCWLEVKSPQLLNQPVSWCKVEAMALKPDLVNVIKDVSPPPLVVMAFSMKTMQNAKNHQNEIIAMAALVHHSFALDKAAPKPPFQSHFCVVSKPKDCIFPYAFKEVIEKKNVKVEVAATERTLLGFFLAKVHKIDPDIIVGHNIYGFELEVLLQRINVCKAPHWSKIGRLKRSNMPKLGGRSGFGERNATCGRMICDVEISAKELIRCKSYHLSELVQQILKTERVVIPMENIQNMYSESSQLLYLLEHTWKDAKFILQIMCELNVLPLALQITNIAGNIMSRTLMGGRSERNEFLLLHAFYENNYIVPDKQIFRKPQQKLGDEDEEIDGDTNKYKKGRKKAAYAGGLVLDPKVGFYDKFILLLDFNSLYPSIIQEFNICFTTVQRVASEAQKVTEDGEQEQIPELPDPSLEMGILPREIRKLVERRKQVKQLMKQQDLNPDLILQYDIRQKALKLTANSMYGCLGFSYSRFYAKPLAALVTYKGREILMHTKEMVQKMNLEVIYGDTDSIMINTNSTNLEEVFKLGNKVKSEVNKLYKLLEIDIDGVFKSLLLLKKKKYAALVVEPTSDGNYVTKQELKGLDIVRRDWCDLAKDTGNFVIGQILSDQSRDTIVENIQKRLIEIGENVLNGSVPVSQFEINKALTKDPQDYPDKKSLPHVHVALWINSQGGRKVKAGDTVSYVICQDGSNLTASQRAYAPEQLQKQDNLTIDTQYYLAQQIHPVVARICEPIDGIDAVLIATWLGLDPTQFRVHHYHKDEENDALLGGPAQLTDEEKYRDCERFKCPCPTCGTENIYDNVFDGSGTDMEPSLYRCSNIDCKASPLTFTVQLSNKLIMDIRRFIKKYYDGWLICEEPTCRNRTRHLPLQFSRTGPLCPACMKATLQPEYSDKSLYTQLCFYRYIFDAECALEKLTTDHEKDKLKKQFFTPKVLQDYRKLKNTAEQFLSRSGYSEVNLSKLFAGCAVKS", "test": "DNA polymerase inhibition assay, Pol-α", "assay_type": "biochemical"}, "[1]": {"test": "Cytotoxicity, sulforhodamine B assay, Caki-1", "assay_type": "cell-based, human", "settings": "human, Caki-1 cells (kidney), day 11", "outline": "(§1)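 Cells were grown 1 week in glucose- or galactose-containing medium, then seeded in 96-well plates. iCell cardiomyocytes were seeded on gelatin-coated plates and grown 5 days. Test compounds in 1:1 ethanol:water were added at each media change on days 0, 3, 7 and 10 (four doses), at up to 250 μM. Final ethanol was 2.5% at 250 μM and 1% otherwise. Total protein was read by sulforhodamine B on day 11. CC50 was fitted from triplicates.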"}, "SNB-78 (CNS)": {"test_system": "SNB-78 (CNS)", "test": "Cytotoxicity, sulforhodamine B assay, SNB-78", "assay_type": "cell-based, human", "settings": "SNB-78", "outline": "as §1"}, "[2]": {"test": "Cytotoxicity, sulforhodamine B assay, SNB-78", "assay_type": "cell-based, human", "settings": "human, SNB-78 cells (CNS), day 11", "outline": "as §1"}, "[3]": {"test": "Cytotoxicity, sulforhodamine B assay, Molt-4", "assay_type": "cell-based, human", "settings": "human, Molt-4 cells (blood), day 11", "outline": "as §1"}, "[4]": {"test": "Cytotoxicity, sulforhodamine B assay, HepG2", "assay_type": "cell-based, human", "settings": "human, HepG2 cells (liver), day 11, four doses", "outline": "as §1"}, "[5]": {"test": "Cytotoxicity, sulforhodamine B assay, COLO 205", "assay_type": "cell-based, human", "settings": "human, COLO 205 cells (intestine), day 11", "outline": "as §1"}, "[6]": {"test": "Cytotoxicity, sulforhodamine B assay, SkMC", "assay_type": "cell-based, human", "settings": "human, SkMC cells (muscle), CC50, SkMC, day 11", "outline": "as §1"}, "[7]": {"test": "Cytotoxicity, sulforhodamine B assay, iCell cardiomyocytes", "assay_type": "cell-based", "settings": "human, iCell cardiomyocytes (heart)", "outline": "as §1"}, "[8]": {"settings": "Pol-α, 1 h, 3H-dTTP incorporation"}},
  "note": "Read-outs that look alike come from different tables or passages of the source.",
  "data": [
    {"molecule": "O=P(O)(O)OP(=O)(O)OP(=O)(O)OC[C@H]1O[C@@H](n2cnc3c(O)ncnc32)[C@H](F)[C@@H]1O", "note": "[2′-F-ITP]", "values": [
      {"measurement": "IC50", "setting": "DNA polymerase γ (Pol-γ)", "result": "> 200", "unit": "µM"},
      {"measurement": "IC90", "setting": "DNA polymerase γ (Pol-γ)", "result": "> 200", "unit": "µM"},
      {"measurement": "IC50", "setting": "DNA polymerase β (Pol-β)", "result": "> 200", "unit": "µM"},
      {"measurement": "IC90", "setting": "DNA polymerase β (Pol-β)", "result": "> 200", "unit": "µM"},
      {"measurement": "IC50", "setting": "DNA polymerase α (Pol-α); [8]", "result": "> 200", "unit": "µM"},
      {"measurement": "IC90", "setting": "DNA polymerase α (Pol-α); [8]", "result": "> 200", "unit": "µM"}
    ]},
    {"molecule": "C[C@@]1(CO)[C@H](O)CC[C@@]2(C)[C@H]1CC[C@H]1C[C@@H]3C[C@@]12CC[C@]3(O)CO", "note": "[Aphidicolin, reference compound]", "values": [
      {"measurement": "IC90", "setting": "DNA polymerase α (Pol-α)", "result": 16.5, "unit": "µM"}
    ]},
    {"molecule": "CC(C)OC(=O)[C@H](C)N[P@](=O)(OC[C@H]1O[C@@H](n2ccc(=O)[nH]c2=O)[C@](C)(F)[C@@H]1O)Oc1ccccc1", "note": "[SOF, Sofosbuvir]", "values": [
      {"measurement": "CC50 at 11 days", "setting": "[1]; CC50, Caki-1, Galactose media", "result": "> 250", "unit": "µM"},
      {"measurement": "CC50 at 11 days", "setting": "[1]; CC50, Caki-1, Glucose media", "result": "> 250", "unit": "µM"},
      {"measurement": "decrease of CC50 in galactose compared to glucose media", "setting": "SNB-78 (CNS)", "result": "2–10 fold"},
      {"measurement": "CC50 at 11 days", "setting": "[2]; CC50, SNB-78, Galactose media", "result": 120, "unit": "µM"},
      {"measurement": "CC50 at 11 days", "setting": "[2]; CC50, SNB-78, Glucose media", "result": "> 250", "unit": "µM"},
      {"measurement": "CC50 at 11 days", "setting": "[3]; CC50, Molt-4, Galactose media", "result": "> 250", "unit": "µM"},
      {"measurement": "CC50 at 11 days", "setting": "[3]; CC50, Molt-4, Glucose media", "result": "> 250", "unit": "µM"},
      {"measurement": "CC50 at 11 days", "setting": "[4]; CC50, HepG2, Galactose media", "result": 97, "unit": "µM"},
      {"measurement": "CC50 at 11 days", "setting": "[4]; CC50, HepG2, Glucose media", "result": 114, "unit": "µM"},
      {"measurement": "CC50 at 11 days", "setting": "[5]; CC50, COLO 205, Galactose media", "result": 123, "unit": "µM"},
      {"measurement": "CC50 at 11 days", "setting": "[5]; CC50, COLO 205, Glucose media", "result": 155, "unit": "µM"},
      {"measurement": "CC50 at 11 days", "setting": "[6]; Galactose media", "result": "> 250", "unit": "µM"},
      {"measurement": "CC50 at 11 days", "setting": "[6]; Glucose media", "result": "> 250", "unit": "µM"},
      {"measurement": "CC50 at 11 days", "setting": "[7]", "result": "> 250", "unit": "µM"}
    ]},
    {"molecule": "dideoxy nucleoside 5′ triphosphates [ddNTP, reference compound]", "values": [
      {"measurement": "IC50", "setting": "DNA polymerase γ (Pol-γ)", "result": 0.35, "unit": "µM"},
      {"measurement": "IC90", "setting": "DNA polymerase γ (Pol-γ)", "result": 8.65, "unit": "µM"},
      {"measurement": "IC50", "setting": "DNA polymerase β (Pol-β)", "result": 0.06, "unit": "µM"},
      {"measurement": "IC90", "setting": "DNA polymerase β (Pol-β)", "result": 0.65, "unit": "µM"}
    ]}
  ]
}
